Measured values published in ChEMBL document CHEMBL1914307, “Small molecular CD4 mimics as HIV entry inhibitors” (Bioorg Med Chem, 2011).

Legend:
[1] = Cytotoxicity against mock-infected human PM1 cells expressing CCR5 by WST-8 assay; type: cell-based
In short: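 Viability of mock-infected PM1/CCR5 cells determined by WST-8; CC50 = concentration reducing viability by half; mean of at least three independent experiments.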

[2] = test system: Human immunodeficiency virus 1; assay: Antiviral activity against R5 tropic HIV1 YTA infected in human TZM-bl cells assessed as beta-galactosidase activity preincubated for 15 mins before infection measured after 2 days by single-round assay using luminometry; type: functional, organism-based; conditions: Human immunodeficiency virus 1, YTA
In short: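 Single-round infection of TZM-bl cells with R5 YTA virus; beta-galactosidase read as relative light units; IC50 = concentration giving 50% reduction vs virus control wells; mean of at least three independent experiments.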

[3] = Selectivity index, ratio of CC50 for mock-infected human PM1 cells expressing CCR5 to IC50 for R5 tropic HIV1 YTA infected in human TZM-bl cells; type: functional
In short: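 SI calculated as CC50 (WST-8 viability, mock-infected PM1/CCR5 cells) divided by IC50 (beta-galactosidase reduction after single-round YTA infection of TZM-bl cells).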

[4] = test system: PM1; assay: Induction of gp120 conformational change in R5 tropic Human immunodeficiency virus 1 subtype B isolate JR-FL infected in human PM1 cells assessed as binding of anti-HIV1 mAb 4C11 measuring mean fluorescence intensity at 100 uM preincubated for 15 mins by FACS analysis using antibody staining (reference value: 14.94 fluorescence intensity); type: cell-based
In short: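 Env-expressing PM1 cells were pretreated with the CD4 mimic, then stained with the CD4-induced anti-envelope mAb 4C11 at 4 °C for 15 min. Cells were washed in PBS and detected with FITC-conjugated goat anti-human IgG. The read-out was flow cytometry on gated PM1 cells, giving the mean fluorescence intensity of 4C11. Anti-human CD19 served as the control antibody. Data are representative of at least two independent experiments.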

[5] = test system: Human immunodeficiency virus 1; assay: Antiviral activity against HIV1 infected in human PM1 cells expressing CCR5 assessed as inhibition of virus-induced cytopathogenicity by multi-round assay; type: functional, organism-based; conditions: Human immunodeficiency virus 1, PM1
In short: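 HIV-1-induced cytopathogenicity measured in PM1/CCR5 cells over multiple rounds of infection; IC50 from inhibition of cytopathic effect; mean of at least three independent experiments.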

[6] = Ratio of compound CC50 to NBD-556 CC50 for mock-infected human PM1 cells expressing CCR5 by WST-8 assay; type: ADME, cell-based

Row | SMILES | CC50 [1] | IC50 [2] | Ratio CC50/IC50 [3] | Flu intensity [4] | IC50 [5] | selectivity ratio [6]
1 | O=C(Nc1ccc(Cl)cc1)C(=O)Nc1ccc(Br)cc1 | > 500 µM | > 100 µM |  |  |  | 
2 | O=C(Nc1ccc(F)cc1)C(=O)Nc1ccc(Cl)cc1 | > 500 µM | 3.1 µM | >160 | 15.2 |  | 
3 | Cc1ccc(NC(=O)C(=O)NC2CC(C)(C)NC(C)(C)C2)cc1 | 260 µM | 8.4 µM | 31 |  |  | 
4 | O=C(Nc1ccc(Cl)cc1)C(=O)NC1CCN(C(=O)Nc2ccccc2)CC1 | 6.2 µM | 11 µM | 0.56 |  |  | 
5 | NC(=O)N1CCC(NC(=O)C(=O)Nc2ccc(Cl)cc2)CC1 | 310 µM | 8.3 µM | 37 | 16 |  | 
6 | O=C(Nc1ccc(Cl)cc1)C(=O)NC1CCNCC1 | 51 µM | 7 µM | 7.3 | 20.5 |  | 
7 | N=C(N)N1CCC(NC(=O)C(=O)Nc2ccc(Cl)cc2)CC1.O=C(O)C(F)(F)F | 72 µM | 6.1 µM | 12 | 20.9 |  | 
8 | O=C(Nc1ccc(Cl)cc1)C(=O)Nc1ccc(Cl)cc1 | > 500 µM | > 100 µM |  |  |  | 
9 | O=C(Nc1ccc(Cl)cc1)C(=O)NC1CC2(CCCCC2)NC2(CCCCC2)C1 (configuration not stated) | 120 µM | 0.68 µM | 176 | 22.2 | 0.56 µM | 4
10 | O=C(Nc1ccc(Cl)cc1)C(=O)NC1CCN(C(=O)c2ccccc2)CC1 |  | 5.1 µM |  | 17.8 |  | 
11 | NC(=S)N1CCC(NC(=O)C(=O)Nc2ccc(Cl)cc2)CC1 | 42 µM | 5.5 µM | 7.6 | 20.2 |  | 
12 | O=C(NCCc1ccccn1)C(=O)Nc1ccc(Cl)cc1 | 480 µM | 19.8 µM | 24 | 15.4 |  | 
13 | CC1(C)CC(NC(=O)C(=O)Nc2ccc(Cl)cc2)CC(C)(C)N1 | 35 µM | 0.61 µM | 57 | 23.1 | 0.9 µM | 
